Assay results: ChEMBL document CHEMBL1145384, “Novel C-6 fluorinated acyclic side chain pyrimidine derivatives: synthesis, (1)H and (13)C NMR conformational studies, and antiviral and cytostatic evaluations” (J Med Chem, 2007)

Assays:
Human betaherpesvirus 5 [1] = test: Antiviral activity against human cytomegalovirus AD169 in HEL cells assessed as reduction of plaque formation after 7 days; type: functional, organism-based; conditions: Human betaherpesvirus 5, AD169, HEL, 168 h
Summary of the method: (§1)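 Confluent HEL fibroblasts infected with HCMV (Davis or AD-169) at 100 PFU per well; after 2 h adsorption, residual virus removed and medium with serial compound concentrations added (duplicate wells). Incubated 7 days; EC50 taken as concentration reducing plaque formation by 50%.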

Human betaherpesvirus 5 [2] = test: Antiviral activity against human cytomegalovirus Davis in HEL cells assessed as reduction of plaque formation after 7days; type: functional, organism-based; conditions: Human betaherpesvirus 5, Davis, 168 h; summary of the method: as §1
Human alphaherpesvirus 3 [3] = test: Antiviral activity against thymidine kinase expressing Varicella-Zoster virus OKA assessed as reduction of plaque formation; type: functional, organism-based; conditions: Human alphaherpesvirus 3, OKA
Human alphaherpesvirus 3 [4] = test: Antiviral activity against thymidine kinase deficient Varicella-Zoster virus 07/1 assessed as reduction of plaque formation; type: functional, organism-based; conditions: Human alphaherpesvirus 3, 07/1
Summary of the method: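 Plaque reduction assay in HEL cells against TK+ (OKA) and TK- (07/1) VZV strains; virus input 100 PFU; EC50 as concentration giving 50% plaque reduction.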

[5] = Cytotoxicity against HEL cells assessed as cell morphology after 7 days; type: cell-based; conditions: human
Summary of the method: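 Uninfected confluent HEL cultures exposed to compounds; MCC recorded as lowest concentration producing a microscopically detectable alteration of normal cell morphology at day 7.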

[6] = Cytotoxicity against HEL cells assessed as cell growth after 7 days; type: cell-based; conditions: human
Human respirovirus 3 = test: Antiviral activity against parainfluenza 3 virus in Vero cells assessed as reduction of virus plaque formation after 7 days; type: functional, organism-based; conditions: Human respirovirus 3, Vero, 168 h
[7] = test system: Mammalian orthoreovirus 1; test: Antiviral activity against reovirus1 virus in Vero cells assessed as reduction of virus plaque formation after 7 days; type: functional, organism-based; conditions: Mammalian orthoreovirus 1, Vero, 168 h
Sindbis virus = test: Antiviral activity against sindbis virus in Vero cells assessed as reduction of virus plaque formation after 7 days; type: functional, organism-based; conditions: 168 h
Punta Toro virus = test: Antiviral activity against Punta Toro virus in Vero cells assessed as reduction of virus plaque formation after 7 days; type: functional, organism-based; conditions: 168 h
Coxsackievirus B4 = test: Antiviral activity against coxsackie B4 virus in HeLa cells assessed as reduction of virus plaque formation after 7 days; type: functional, organism-based; conditions: Enterovirus B, 168 h
HEp-2 = test: Growth inhibition of Hep2 cells after 72 hrs by MTT assay; type: functional, cell-based; conditions: Homo sapiens, HEp-2, 72 h
Summary of the method: (§2)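 Tumor lines grown as monolayers in DMEM with 10% FBS, 2 mM L-glutamine and penicillin. Freshly diluted compounds added, solvent tested at matching concentrations; after 72 h growth measured by MTT. IC50 obtained by linear regression of concentrations bracketing 50% growth; mean of three separate experiments.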

HeLa = test: Growth inhibition of HeLa cells after 72 hrs by MTT assay; type: functional, cell-based; conditions: Homo sapiens; summary of the method: as §2
MIA PaCa-2 = test: Growth inhibition of MiaPaCa2 cells after 72 hrs by MTT assay; type: functional, cell-based; conditions: Homo sapiens, MIA PaCa-2, 72 h; summary of the method: as §2
SW-620 = test: Growth inhibition of SW620 cells after 72 hrs by MTT assay; type: functional, cell-based; conditions: Homo sapiens, SW-620, 72 h; summary of the method: as §2
MCF7 = test: Growth inhibition of MCF7 cells after 72 hrs by MTT assay; type: functional, cell-based; conditions: Homo sapiens, MCF7, 72 h; summary of the method: as §2
L1210 = test: Growth inhibition of mouse L1210 cells after 72 hrs by MTT assay; type: functional, cell-based; conditions: L1210, 72 h
[8] = Growth inhibition of human Molt4/C8 cells after 72 hrs by MTT assay; type: functional, cell-based; conditions: MOLT-4, 72 h
CCRF-CEM = test: Growth inhibition of human CEM cells after 72 hrs by MTT assay; type: functional, cell-based

Row | Structure (SMILES) | EC50 (Human betaherpesvirus 5 [1]) [µM] | EC50 (Human betaherpesvirus 5 [2]) [µM] | EC50 (Human alphaherpesvirus 3 [3]) [µM] | EC50 (Human alphaherpesvirus 3 [4]) [µM] | MCC at 168 h [5] [µM] | CC50 at 168 h [6] [µM] | EC50 (Human respirovirus 3) [µM] | EC50 [7] [µM] | EC50 (Sindbis virus) [µM] | EC50 (Punta Toro virus) [µM] | EC50 (Coxsackievirus B4) [µM] | IC50 (HEp-2) [µM] | IC50 (HeLa) [µM] | IC50 (MIA PaCa-2) [µM] | IC50 (SW-620) [µM] | IC50 (MCF7) [µM] | IC50 (L1210) [µM] | IC50 [8] [µM] | IC50 (CCRF-CEM) [µM]
1 | COc1cc(CC(C)(O)C(F)(F)F)nc(OC)n1 (stereo not given) | > 100 | > 100 | > 100 | > 100 | > 100 | > 100 | > 200 | > 200 | > 200 | > 200 | > 200 | > 200 | > 200 | > 200 | > 200 | > 200 | > 200 | > 200 | > 200
2 | COc1cc(/C=C(/O)C(F)(F)F)nc(OC)n1 | > 80 | > 100 | > 100 | > 100 | > 100 | > 100 | > 100 | > 100 | > 100 | > 100 | > 200 | > 200 | > 200 | > 200 | > 200 | > 200 | > 200 | 80 | > 200
3 | COc1cc(CC(O)(c2ccc(F)cc2)c2ccc(F)cc2)nc(OC)n1 | > 100 | > 100 | > 100 | > 100 | > 100 | > 100 | > 40 | > 40 | > 40 | > 40 | > 40 | > 100 | > 100 | > 100 | > 100 | > 100 | ≥ 500 | > 500 | > 500
4 | COc1nc(CC(C)(O)C(F)(F)F)c(-c2ccccc2)c(OC)n1 (stereo not given) | > 0.8 | > 0.8 | > 20 | > 20 | 4 | 35 | > 40 | > 40 | > 40 | > 40 | > 40 | 19 | 17 | 20 | 20 | > 17 | 82 | 118 | 70
5 | COc1cc(/C=C(\O)C(F)(F)C(F)(F)F)nc(OC)n1 | > 100 | > 100 | > 100 | > 100 | > 100 | ≥ 60 | > 100 | > 100 | > 100 | > 100 | > 100 | 55.4 | 26.3 | ≥ 100 | 45 | 76 | 80 | 43 | 9.7
6 | COc1cc(CC(C)(O)Cc2ccccc2F)nc(OC)n1 (stereo not given) | > 100 | > 100 | > 100 | > 100 | ≥ 100 | > 100 | > 130 | > 130 | > 130 | > 130 | > 200 | > 200 | > 200 | > 200 | > 200 | > 200 | > 200 | 79 | 156
7 | CC(O)(CF)Cc1cc(O)nc(O)n1 (stereo not given) | > 100 | > 100 | > 100 | > 100 | > 100 | > 100 | > 196 | > 196 | > 196 | > 196 | > 200 | > 200 | > 200 | > 200 | > 200 | > 200 | > 200 | > 200 | > 200
8 | COc1nc(OC)c(Br)c(C(Br)Br)n1 | > 20 | > 20 | 8.8 | 10.5 | 100 | 1.7 | 40 | > 40 | 40 | > 40 | > 40 | 2 | 1 | 2 | 0.4 | 6 | 8.8 | 8.5 | 7.1
9 | COc1nc(CC(C)(O)c2ccc(F)cc2)c(C)c(OC)n1 (stereo not given) | 45 | 20 | 80 | 45 | > 100 | > 100 | > 200 | > 200 | > 200 | > 200 | > 40 | 43 | 35 | 65 | ≥ 100 | 38 | 195 | 144 | 136
10 | CC(O)(Cc1cc(O)nc(O)n1)C(F)(F)F (stereo not given) | > 100 | > 100 | > 100 | > 100 | > 100 | > 100 | > 200 | > 200 | > 200 | > 200 | > 200 | > 100 | > 100 | > 100 | > 100 | > 100 | > 500 | > 500 | > 500
